# Source: ChEMBL document CHEMBL4513216, “Probing the Open Global Health Chemical Diversity Library for Multistage-Active Starting Points for Next-Generation Antimalarials” (ACS Infect Dis, 2020)
# Assay: Toxicity liver stage against HepG2, at 10uM
# Type: cell-based
# Set-up: test concentration 10 uM, cell line HepG2-A16-CD81EGFP
# Details: human, HepG2-A16-CD81EGFP cells; read-out: INHIBITION
# Outline: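 Uninfected HepG2-A16-CD81EGFP cells, 3 × 10^3 per well, 1536-well, plated on prespotted compound at 10 μM final, parasite-free screening media added to match infected plates; puromycin 10 μM positive, DMSO 0.5% negative; run in parallel with 48 h PbLuc assay at 37 °C, 5% CO2; viability by CellTiter-Glo luminescence, normalized to controls.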
row,Structure (SMILES),cytotoxicity at 10 µM
1,Cc1ccc(S(=O)(=O)N2CCN(CCC#N)CC2)s1,-10.8%
2,CN(C)[C@@H]1CO[C@H](CNC(=O)Nc2ccccc2)[C@H]1O,-0.713%
3,CN1C(=O)C(C)(C)COc2ccc(NS(=O)(=O)Cc3ccccc3)cc21,8.2%
4,O=C(CSC1=NS(=O)(=O)c2cc(Cl)ccc2N1)c1ccccc1,13.6%
5,O=C(N[C@@H]1CN(c2ncccn2)[C@@H]2CCCO[C@@H]21)c1cscn1,-142%
6,COCCC(=O)N1CC2(CCN(c3ccccc3)C2)C1,10.3%
7,CC(=O)N1CCO[C@@H]2CN(C(=O)c3ccccc3)CC[C@@H]2C1,5.29%
8,O=C(CO)N1CCCn2nnc(Cn3cccn3)c2C1,6.59%
9,CNC(=O)N1CC[C@H]2N(C)CC[C@@]2(C(=O)Nc2ccccc2)CC1,-17.2%
10,Cn1ncc2c1C(COCC1CC1)CN(Cc1nccs1)C2 (configuration not stated),4.49%
11,Cc1ccc(F)cc1NC(=O)c1[nH]ncc1Br,15.7%
12,O=C(c1nn[nH]c1Nc1ccc(Cl)cc1)N1CCSCC1,4.67%
13,Cc1cc(N2CCCN(c3ccnc(C)c3)CC2)ccn1,-0.943%
14,O=C(COCc1nc(-c2ccncc2)no1)NC1CCCCC1,-8.19%
15,CN(Cc1ncc(-c2ccccc2C(=O)O)s1)c1ncccn1,1.69%
16,Cc1noc(-c2cnc(NC(C)C)nc2-c2ccco2)c1C,-0.275%
17,c1ccc(OCCN2CCC(c3cnccn3)CC2)cc1,7.56%
18,O=C(c1cc[nH]n1)N1CCCC1c1cncc(CN2CCOCC2)n1 (configuration not stated),9.31%
19,NC(=O)c1cn[nH]c1C1CCCN1C(=O)c1ccccn1 (configuration not stated),0.893%
20,COc1ccc2[nH]cc(C(=O)N3C[C@@H](O)[C@H](N4CCCC4)C3)c2c1,2.35%
21,CCn1cc(S(=O)(=O)Nc2nc3c(s2)CC(C)CC3)cn1 (configuration not stated),9.88%
22,O=C(Cc1ccn[nH]1)N1CCc2cc(Br)sc2C1,4.42%
23,CSc1cc2c(cc1NC(=O)N(C)Cc1ccncc1)OCCO2,11.4%

row,Structure (SMILES),cytotoxicity at 10 µM
1,O=S(=O)(Cc1cccc(F)c1)Nc1cc(Cl)ccn1,-8.69%
2,COc1ccc(CNC(=O)c2ccc(=O)n(C)c2)cc1C,2.31%
3,CNC(=O)Cc1noc(-c2cc3c(s2)CCCCCC3)n1,3.76%
4,CC(c1nc(C2CC2)no1)N1CCN(CCS(C)(=O)=O)CC1 (configuration not stated),7.41%
5,CCc1nc2n(n1)CC(NCc1nc3ccccc3o1)CC2 (configuration not stated),12.4%
6,CN(c1ccc(F)c(F)c1)S(=O)(=O)c1cc2c(c(C(=O)O)c1)OCCO2,-5.38%
7,Cn1ncc2c(N3CCC(CC(=O)N4CCCC4)CC3)ncnc21,4.19%
8,Cn1c(=O)ccn(CC(=O)Nc2cccnc2)c1=O,-1.58%
9,Cc1nn(C)c2ncc(S(=O)(=O)N3CCCN4CCCC4C3)cc12 (configuration not stated),-0.334%
10,NC(=O)[C@@H]1Cc2ccccc2CN1CCc1cccs1,0.436%
11,C=C(C)CN1CCCC(CNS(C)(=O)=O)C1 (configuration not stated),5.63%
12,CCn1cnnc1C1CCN(C(=O)c2ccc3c(c2)nnn3C)CC1,10.9%
13,O=C(NCCNc1ncccn1)N1CCCC1c1ccncc1 (configuration not stated),-4.65%
14,COCCNC(=O)NCCc1cccc(OC)c1O,9.31%
15,CN(C)C(CNC(=O)c1nc(N2CCOCC2)ncc1Cl)c1cccs1 (configuration not stated),8.26%
16,Cc1ncsc1CCN1CCN(C(=O)c2ccc(=O)[nH]c2)CC1,4.38%
17,COCC(C)N(C)C(=O)c1ccc2nncn2c1 (configuration not stated),-1.37%
18,Cc1ccccc1C1(CN)CCCCC1,2.29%
19,CN1CCC(NC(=O)Nc2ccc(Br)c(F)c2)C1=O (configuration not stated),-147%
20,CC(C)(O)CN1CCN(C(=O)COC2CCCC2)CC1,1.46%
21,CCN1CCN(c2ccc(C(=O)NCc3cc(C)no3)cc2F)CC1,11.2%
22,CN(C)c1ccc(CN(CC2CCCO2)C(=O)c2csnn2)cc1 (configuration not stated),-1.59%
23,CNC(=O)NC(=O)C(C)N1CCN(c2ccc(C#N)cc2F)CC1 (configuration not stated),2.83%

row,Structure (SMILES),cytotoxicity at 10 µM
1,CC(C)N(CC(N)=O)CC(=O)N(C1=CCCCC1)C1CC1,-0.429%
2,CCCN(C)c1ccc(C(=O)NCc2ccnc(C)n2)cc1,6.6%
3,Cc1nc2ncnn2c(C)c1CCC(=O)Nc1cccn(C)c1=O,-9.59%
4,O=C(NCCc1cccc(O)c1)NC1CCN(c2ccccc2)C1=O (configuration not stated),5.68%
5,COc1ccnc(N2CCN(C(=O)CCc3nccs3)CC2)n1,-8.97%
6,Cc1noc(C)c1CNC(=O)N1CCC(CO)CC1,-8.08%
7,O=C(c1ccc(Br)o1)N1CCCC(n2cncn2)C1 (configuration not stated),-3.22%
8,NC(=O)CSCCC(=O)N1CCCC1c1ccsc1 (configuration not stated),-13.6%
9,Cc1nccn1-c1cc(CNC(=O)c2ccccn2)ccn1,-11.5%
10,CCCN(CC)C(=O)c1cc2c(c3ccccc3n2C)n1C(=O)N(C)C,-4.89%
11,c1ccc(Cc2noc(-c3ccc(NCC4COCCO4)nc3)n2)cc1 (configuration not stated),6.42%
12,Cc1ccccc1N1CCN(C(=O)c2cnn(C(C)C)c2)C(C)C1 (configuration not stated),1.48%
13,CN1CC2(CCN(C(=O)c3cccc(-n4cccn4)c3)CC2)OC1=O,4.5%
14,COc1ccccc1CN(Cc1cccnc1)Cc1c[nH]c(C)n1,6.43%
15,Cc1nccn1CCC1CCN(C2CCC3(CCNCC3)CC2)CC1,-1.43%
16,CCN(CCN1CCCCCC1)C(=O)c1cnc(-c2cccnc2)nc1,11.4%
17,N#Cc1cccc(NC2CC(=O)N(CCc3ccc(F)cc3)C2)n1 (configuration not stated),-118%
18,COCC1CCCCN1Cc1nc(-c2ccoc2)oc1C (configuration not stated),1.93%
19,CC1CCCCN1CCN(C)C(=O)c1cc(CN2CCC(O)CC2)on1 (configuration not stated),1.14%
20,COc1ccccc1CN(Cc1cccc(C)c1)C(=O)[C@@H](N)CC(=O)O,-47.7%
21,COCC(=O)N1CCCN(c2ncnc3c2CCNCC3)CC1,8.93%
22,CC(C)CN1CC2(CCN(C(=O)C3CSC(C)(C)C(=O)N3)CC2)CC1=O (configuration not stated),4.79%
23,O=C(COc1ccc(F)cc1F)N1CCOCC(O)(CN2CCCC2)C1 (configuration not stated),0.678%

row,Structure (SMILES),cytotoxicity at 10 µM
1,CC(c1ccon1)N(C)C(=O)C1CCN(CC(N)=O)CC1 (configuration not stated),-4.83%
2,CC(C)N1CCC(CN2CCn3nc(CNC(=O)N(C)C)cc3C2)CC1,1.09%
3,CN(C)Cc1nnc(C(=O)N(C)Cc2ccc(F)cc2)o1,0.624%
4,Cc1cccc(OCC2CCCN(C(=O)CN(C)C3CCNCC3)C2)c1 (configuration not stated),-8.4%
5,CC(C)CN(C)Cc1c[nH]nc1-c1ccc(F)cc1F,2.38%
6,COCCC1(CO)CCCN(C(=O)c2cc(C#N)c(=O)[nH]c2C)C1 (configuration not stated),-37.7%
7,CCOc1ccc(C(=O)CCC(=O)N(C)Cc2noc(C)n2)cc1C,-4.34%
8,CCC(C(=O)NCc1ccccn1)N(c1cccc(C)c1)S(C)(=O)=O (configuration not stated),0.383%
9,O=C(NCc1cc2n(n1)CCCN(Cc1ccc(CO)o1)C2)C1CCC1,5.46%
10,O=C(Nc1ccc2ncsc2c1)N1CCCN([C@H]2COC[C@@H]2O)CC1,-53.6%
11,COc1ncc(C(=O)N2CCC3(CC2)C(=O)Nc2ccccc23)cn1,-140%
12,Cn1nc(C(=O)N2CCCCC2c2nc3cc(F)ccc3[nH]2)ccc1=O (configuration not stated),-18.2%
13,CSc1ccc(S(=O)(=O)N2CCCCC2CCNC(C)=O)cc1 (configuration not stated),-9.61%
14,Cc1cc2c(cc1C(=O)N1CC[C@H](CO)[C@@H](O)C1)OCCO2,-10.8%
15,O=C(Cc1ccc2c(c1)OCO2)N1CCCN(c2ccccc2)CC1,-2.84%
16,O=C(c1cccc(S(=O)(=O)NCCCc2ncc[nH]2)c1)N1CCOCC1,-11.4%
17,Cc1nn(C)c(C)c1C1CCCN1Cc1nc(-c2ccccn2)no1 (configuration not stated),-5.29%
18,Cc1ccc(CC(=O)N(CC2CN(C)CCO2)c2nccs2)cn1 (configuration not stated),-9.89%
19,Cc1csc(N2CCN(CC(=O)Nc3cccnc3)CC2C)n1 (configuration not stated),14.1%
20,COc1ccc(Cl)cc1NCc1cc(C)on1,-7.13%
21,CCc1ocnc1C(=O)N1CCCC(n2nc(C)nc2C)C1 (configuration not stated),-11.5%
22,Cc1cc(C2CCCN(CCCS(C)(=O)=O)C2)n[nH]1 (configuration not stated),-13.2%
23,Cc1cc(C2CCCN(CCNS(=O)(=O)c3ccccc3)C2)n[nH]1 (configuration not stated),-28.5%

row,Structure (SMILES),cytotoxicity at 10 µM
1,Fc1cccc(-c2nc(CN3CCCC(Cn4cncn4)C3)co2)c1 (configuration not stated),-12.5%
2,CCOc1ncccc1NC(=O)C1CCS(=O)(=O)C1 (configuration not stated),-16.7%
3,CC(NC(=O)NCCCn1cncn1)c1ccccc1F (configuration not stated),-13.3%
4,Cc1cccc(-c2nc(C)nn2CC(=O)NCC(C)C)c1,-27.9%
5,CCc1csc(C2CCCN(C(=O)c3cc(Cl)c[nH]3)C2)n1 (configuration not stated),-9.83%
6,Cc1cnn(CC2CN(CC(=O)N(C)c3nccs3)CCO2)c1 (configuration not stated),0.385%
7,Cc1cc(C(=O)N2CCc3nnc(N)cc3C2)c(C)n1-c1cccnc1,-1.25%
8,COC(=O)C(c1cc(F)ccc1F)N(C)C(=O)c1ccnc(C)n1 (configuration not stated),-0.337%
9,O=C(CCc1nccs1)N1CCN(c2ccc(Br)cn2)CC1,-2.65%
10,CCNC(=O)N1CCCC(c2noc(CC)n2)C1 (configuration not stated),-2.45%
11,CCn1cc(CN2CCCN(C(=O)C3=NN(C)C(=O)CC3)CC2)cn1,3.54%
12,COc1cccc(Nc2nc(C3CCCNC3)c3sc(C)c(C)n23)c1 (configuration not stated),-4.93%
13,N#Cc1ccc(N2CCC3(CCCN(c4ccccn4)C3)C2)nc1 (configuration not stated),15.6%
14,Cc1nc(C)c(C(=O)N2Cc3ccccc3OCC2CN(C)C)o1 (configuration not stated),2.2%
15,COCC1Cn2nnc(-c3cnn(C)c3)c2CN1Cc1ccco1 (configuration not stated),-9.44%
16,COCC1Cn2nnc(-c3cnn(C)c3)c2CN1Cc1ccc(C)s1 (configuration not stated),-10.5%
17,Cc1cnc2n1CCN(C)C21CCN(CC2CC2)CC1,7.34%
18,CN1CCN(Cc2cn3c(n2)CN(C(=O)N2CCOCC2)CC3)CC1,-18.3%
19,CCOCC(=O)N1CCC2(CC1)COCCN2CCOC,8.37%
20,CN(C)C(=O)N1C[C@H]2CC[C@@H](C1)N(C(=O)c1c(Cl)cccc1Cl)C2,7.2%
